Each structure is given as a SMILES string.

This passage reports cytotoxicity results from ChEMBL document CHEMBL4513216, “Probing the Open Global Health Chemical Diversity Library for Multistage-Active Starting Points for Next-Generation Antimalarials” (ACS Infect Dis, 2020).

The series is described as follows: Toxicity liver stage against HepG2, at 10uM. The series is classed as cell-based. The arrangement: test concentration 10 uM, cell line HepG2-A16-CD81EGFP. Particulars: human, HepG2-A16-CD81EGFP cells; read-out: INHIBITION
The gist of the method:
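Uninfected HepG2-A16-CD81EGFP cells, 3 × 10^3 per well, 1536-well, plated on prespotted compound at 10 μM final, parasite-free screening media added to match infected plates; puromycin 10 μM positive, DMSO 0.5% negative; run in parallel with 48 h PbLuc assay at 37 °C, 5% CO2; viability by CellTiter-Glo luminescence, normalized to controls.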
With `O=C(COCC(F)(F)F)Nc1nncs1`, the cytotoxicity at 10 µM amounted to 5.79%. On to `Cc1cccc(OC2CCN(C(=O)NCCn3ccnc3)CC2)c1C`, for which the cytotoxicity at 10 µM was 0.856%. The same measure for `Cc1ccc(CNC2(Cc3cc(CO)on3)COC2)o1`: 0.305%; for `CC(C)NC(=O)N[C@H]1C[C@@H](c2nc(-c3ccncc3)no2)N(C)C1`: -2.8%; for `CC(=O)N1N=C(c2ccco2)OC1C(=O)NCC(C)C` (stereo not drawn): -5.31%. The same measure for `O=S1(=O)[C@@H](c2ccccc2)[C@H](CO)CN1c1ccccc1`: -5.41%.

Consider `Cc1nn(-c2ncnc3[nH]cnc23)c2c1C(CC(C)C)CC(=O)N2` (stereo not drawn), for which the cytotoxicity at 10 µM amounted to 11.2%. Then `Cc1ccc(NC(=O)CC2NC(N3CCc4ccccc43)=NC2=O)cc1` (stereo not drawn), with 0.417%; and `Cc1cc(C)n(Cc2ccc(-c3noc(C(=O)NC[C@@H](C)O)n3)cc2)n1`, with -9.62%; and `Cc1nn(-c2ncnc3[nH]cnc23)c2c1C(C(C)(C)C)CC(=O)N2` (stereo not drawn), with 5.08%. Then `O=C(c1cscn1)N1CCC2(CC1)CCN(S(=O)(=O)c1ccccc1)C2`, with 10.5%; and `Cc1nc(NC(C)C)nc2c1CN(Cc1nccn1C)CC2`, with 8.13%. Then `CO[C@@H]1CC[C@H]2[C@H]1OCCN2S(=O)(=O)c1cn(C)cn1`, with 5.32%.

Take `COCCN1CCC2(CC1)COc1ccccc1S(=O)(=O)N(C)C2`: the cytotoxicity at 10 µM is -1.28%. Regarding `COc1cc(N2CC[C@@H]3O[C@@H](C(=O)NC(C)C)C[C@@H]32)ncn1`, the cytotoxicity at 10 µM stood at 7.66%. As for `CN(C)Cc1cn2c(n1)CN(C1CCOC1)CC2` (stereo not drawn), the cytotoxicity at 10 µM turned out to be 6.43%. Then `c1cncc(OCc2noc3c2CN(Cc2ccoc2)CC3)c1`, with -8.33%. For the molecule `COc1cccc(CNC(=O)c2cc(C)nc(N3CCCC3)n2)c1`, the cytotoxicity at 10 µM came to 23.1%. The same measure for `Cc1cc(C(F)(F)F)nn1C(C)C(=O)NN1CCOCC1` (stereo not drawn): -1.67%.

Regarding `CC1CCN(C(=O)C2CC(=O)N(c3cnn(C(C)C)c3)C2)CC1` (stereo not drawn), the cytotoxicity at 10 µM was -0.343%. The same measure for `CC(=O)NCc1cncc(C2CCCN2C2CCOCC2)n1` (stereo not drawn): 2.15%; for `Cc1ncsc1CN1CCOC(C)(C(=O)N2CCOCC2)C1` (stereo not drawn): -1.95%; for `CNC(=O)C1(C)CN(c2nc(C)cc(C)n2)CCO1` (stereo not drawn): 7.92%. The same measure for `Cc1cc(Nc2ncccn2)nc(C2CCCN(CCO)C2)n1` (stereo not drawn): 1.09%; for `COc1cc2cc3c(nc2cc1OC)OCCN(Cc1cccs1)C3`: 11.4%.

With `Cc1cnn(CC2CCN(CC(O)c3ccc(F)cc3)CC2)c1` (stereo not drawn), the cytotoxicity at 10 µM is -0.237%. The same measure for `CCC(c1ccncc1)N(C)S(C)(=O)=O` (stereo not drawn): -5.98%; for `O=C(NCCc1nncn1C1CC1)C1SCCc2ccccc21` (stereo not drawn): 2.48%. Then `CCc1noc(CN(C)C2CCN(c3sccc3C#N)C2=O)n1` (stereo not drawn), with 7.73%; and `COc1ccc(Cl)cc1CS(=O)(=O)Cc1nc(C2CC2)no1`, with 3.43%; and `Cc1noc(C(C)Nc2ccc3oc(=O)[nH]c3c2)n1` (stereo not drawn), with -2.27%. The same measure for `CC(C)S(=O)(=O)C(C)C(=O)NCc1ccccc1COc1ccccc1` (stereo not drawn): 12.1%; for `O=C(Nc1ccc2c(ccn2CCN2CCOCC2)c1)c1ccccn1`: 0.425%. On to `O=C(Nc1ccccn1)c1nc(N2CCCC2)ncc1Cl`, for which the cytotoxicity at 10 µM is -8.77%. The same measure for `Cc1cc(S(=O)(=O)Nc2cccc(I)c2)sc1C(=O)O`: 3.76%; for `CC(=O)c1cccc(NS(=O)(=O)c2cc(C)c(C(=O)O)s2)c1`: 0.178%.

Regarding `O=C(NCc1ccncc1)c1ccc(Cl)cc1F`, the cytotoxicity at 10 µM came out at 0.55%. The same measure for `O=C(Nc1cccc(CN2CCOC2=O)c1)N1CCCCCC1`: 18.6%; for `Cc1nccn1-c1cc(CNC(=O)CCNC(=O)OC(C)(C)C)ccn1`: -1.7%; for `COc1ccccc1C1(CNc2ccc(C(=O)N(C)C)cn2)CC1`: -10.5%. Then `CS(=O)(=O)CCCNC(=O)NC1CC(c2cccc(Cl)c2)C1` (stereo not drawn), with -3.17%; and `CC(OCC(F)(F)F)C(=O)NCCN(C)C` (stereo not drawn), with -3.17%; and `Cc1ccc(F)c(NCC(C)(C)S(C)(=O)=O)c1`, with -7.6%. Then `O=C(C[S+]([O-])Cc1ccc(F)cc1Cl)N1CCc2sccc2C1` (stereo not drawn), with -2.22%; and `CN(CCc1nccs1)C(=O)CC1(O)CCCCC1`, with -6.16%. In the case of `Cc1ccc(-n2nnnc2C2(NCc3ccco3)CCCC2)cc1`, the cytotoxicity at 10 µM came out at 7.55%. Then `COC(=O)CCC(=O)Nc1ccc(Br)c(C)n1`, with 7.07%; and `Cc1cnn(C2CN(Cc3nnc(C4CC4)o3)C2)c1`, with -6.49%. `CCCN1CCCN(C(=O)C(CC)N2CCCC2=O)CC1` (stereo not drawn): the cytotoxicity at 10 µM is -6.17%. Then `CC(C)c1nc(CNc2ccc(CCO)cc2)cs1`, with 20.1%; and `Cn1ccnc(Sc2ccccc2)c1=O`, with 0.483%; and `CC(C)c1nc(CN(C)CC2CCN(CCO)CC2)no1`, with -4.32%. Then `CC(=O)N1CCN(CCNS(=O)(=O)c2ccc(C)c(F)c2)CC1`, with -1.84%; and `COc1ccc(S(=O)(=O)N2C[C@@H]3CN(C)CCO[C@@H]3C2)cc1`, with 1.82%; and `COc1ccc([C@@H]2CN(c3cc(OC)nc(N)n3)C[C@H]2N(C)C)cc1`, with 15%. Then `CC1(c2ccccc2)CCCN(C(=O)c2ccn3nnnc3c2)C1` (stereo not drawn), with 22.6%; and `Cc1nc(C)c(C)c(N2CCC3(CCN(C)C3)C2)n1` (stereo not drawn), with -4.88%; and `CNC(=O)C(C)(C)N(C)C(=O)c1cc(COc2ccccc2OC)[nH]n1`, with -5.12%. With `CC(C)c1cc(C(=O)N[C@H]2CN(C3CCOCC3)C[C@@H]2C2CC2)no1`, the cytotoxicity at 10 µM worked out at 6.31%. Then `CC(NC1CCSCC1)c1ccccc1-n1cccn1` (stereo not drawn), with -2.24%. In the case of `O=C1CN(CCCNS(=O)(=O)c2cccc(C(=O)NC3CC3)c2)CCN1`, the cytotoxicity at 10 µM is -3.45%. For the molecule `CCN(C)S(=O)(=O)N1CCCC(CO)(CC=C(C)C)C1` (stereo not drawn), the cytotoxicity at 10 µM was -3.41%. The same measure for `COC(=O)[C@@H]1C[C@H](NC(=O)Cn2c(=O)cc(C)c3ccccc32)CN1C`: -3.44%; for `CC1(C)OC(=O)N(CCCC(=O)c2ccc(F)cc2)C1=O`: -4.87%. As for `CCc1noc(CN(C)Cc2cc3ccc(Cl)cc3[nH]c2=O)n1`, the cytotoxicity at 10 µM is 4.92%. For the molecule `Cn1ccc2c(-c3cc(N4CCOCC4)ncn3)ccnc21`, the cytotoxicity at 10 µM was determined as 2.64%. For `CN(CCc1ncnn1C1Cc2ccccc2C1)C1CCS(=O)(=O)C1` (stereo not drawn), the cytotoxicity at 10 µM was -3.54%. Then `CCN(Cc1nccn1C)C(=O)c1ccc(NCc2cnn(C)c2)nc1`, with 0.82%; and `Nc1ccc(C(=O)N2CCCC(C(=O)CCc3ccccc3)C2)cn1` (stereo not drawn), with -7.98%; and `CN(C)S(=O)(=O)N1CC[C@]2(O)CCN(Cc3cccc(C#N)c3)C[C@@H]2C1`, with -4.63%. The same measure for `O=C(CCCN1CCOCC1)N1CCCC(CO)(CC2CC2)C1` (stereo not drawn): -1.5%; for `CN(CC(=O)N1CC(C)(C)[C@](O)(C2CC2)C1)Cc1cccnc1`: -52%. Then `COc1ccc(Oc2cncc(C3CCCN3C(C)=O)n2)cc1` (stereo not drawn), with 2.86%; and `CCCc1noc(CN2CCN(c3nccs3)CC2)n1`, with -3.43%. As to `CC(Cn1cccn1)NC(=O)Nc1ccccn1` (stereo not drawn), the cytotoxicity at 10 µM worked out at 1.32%.

As for `CNc1nc(CNC(=O)Nc2ccc(SC)c(F)c2)cs1`, the cytotoxicity at 10 µM was -5.75%.

Regarding `Cc1cc(CNc2cc(Cl)ccc2C)no1`, the cytotoxicity at 10 µM is -7.01%. `CCc1nccn1C1CCCN(C(=O)c2csc(C3CC3)n2)C1` (stereo not drawn): the cytotoxicity at 10 µM is -9.39%. For the molecule `CN(C)c1ncccc1CNS(=O)(=O)c1ccccc1Cl`, the cytotoxicity at 10 µM is -15.3%. Regarding `Cc1cnn(CC2CCCCN2C(=O)c2ccc(N(C)C)nc2)c1` (stereo not drawn), the cytotoxicity at 10 µM is -13.2%. Then `Cc1nn(C)c(C)c1C1CCCN1C(=O)c1ccnc(N(C)C)c1` (stereo not drawn), with -5.42%; and `CCc1nc(CN2CCCN(C(=O)c3cncnc3C)CC2)cs1`, with -7.95%; and `CCn1cnnc1CNC(=O)N1CCOCC1`, with 3.66%.

With `Cc1nc(C2CCCN(C(=O)c3cccc4c3OCO4)C2)no1` (stereo not drawn), the cytotoxicity at 10 µM is 3.39%.

Consider `CCCc1ncc(C(=O)N2CCOC(c3nc(C)n[nH]3)C2)s1` (stereo not drawn), for which the cytotoxicity at 10 µM was -0.12%.

For the molecule `Cc1ccccc1CN1CCN(CC(=O)Nc2cccnc2)CC1`, the cytotoxicity at 10 µM was -2.82%.

`CN(C)Cc1nn(C)c2c1CN(C(=O)c1ccc[nH]1)C2`: the cytotoxicity at 10 µM worked out at 9.22%.

Turning to `O=C1CC(c2ccncc2)C2(CCN(CC3CC3)CC2)N1` (stereo not drawn), the cytotoxicity at 10 µM stood at 11.3%. The same measure for `O=S(=O)(C1CC1)N1CC[C@H](OCC2CC2)[C@@H]1Cc1cccnc1`: 8.13%. The same measure for `Cc1ccc(CN2CCc3ncnc(-c4ccncc4)c3CC2)o1`: -1.19%. Then `O=C(Nc1ccc(F)cc1)C(c1ccccc1)N1CCOCC1` (stereo not drawn), with -3.84%; and `c1coc(CN2CCCn3c(CN4CCOCC4)nnc3C2)c1`, with 4.86%; and `CC1c2ncc(CNC(=O)C3CC3)n2CCN1Cc1nccs1` (stereo not drawn), with -5.43%.

Take `Cn1nc(Cn2cccn2)c2c1CN(C1CCOC1)C2` (stereo not drawn): the cytotoxicity at 10 µM came to 6.92%. Then `Cc1ccsc1CN1C[C@@H]2COC[C@]2(COCC(=O)N(C)C)C1`, with -4.55%; and `Cc1ccnc(N2C[C@H]3CC[C@@H](C2)N(CC2CCC2)C3=O)n1`, with 11.4%; and `CN1CC2(CCC(C(=O)O)CC2)Oc2ccccc2C1=O` (stereo not drawn), with 2%.

With `CCCSCC(=O)N1C[C@@H]2CC[C@H]1CN(c1ncccn1)C2`, the cytotoxicity at 10 µM was found to be 4.42%.
